# pEC50: −log10 of the molar value. The source made the active and inactive calls. No cut-off for these calls is given here.
# What was measured:
# [1] = target: T1, Heat shock factor protein 1 (Homo sapiens) (UniProt Q00613); assay: Amplification of HSF1 transcriptional activity in human HeLa cells assessed as granule formation pretreated for 3 hrs by immunocytochemical staining; format: cell-based
# T1 sequence (whole entry): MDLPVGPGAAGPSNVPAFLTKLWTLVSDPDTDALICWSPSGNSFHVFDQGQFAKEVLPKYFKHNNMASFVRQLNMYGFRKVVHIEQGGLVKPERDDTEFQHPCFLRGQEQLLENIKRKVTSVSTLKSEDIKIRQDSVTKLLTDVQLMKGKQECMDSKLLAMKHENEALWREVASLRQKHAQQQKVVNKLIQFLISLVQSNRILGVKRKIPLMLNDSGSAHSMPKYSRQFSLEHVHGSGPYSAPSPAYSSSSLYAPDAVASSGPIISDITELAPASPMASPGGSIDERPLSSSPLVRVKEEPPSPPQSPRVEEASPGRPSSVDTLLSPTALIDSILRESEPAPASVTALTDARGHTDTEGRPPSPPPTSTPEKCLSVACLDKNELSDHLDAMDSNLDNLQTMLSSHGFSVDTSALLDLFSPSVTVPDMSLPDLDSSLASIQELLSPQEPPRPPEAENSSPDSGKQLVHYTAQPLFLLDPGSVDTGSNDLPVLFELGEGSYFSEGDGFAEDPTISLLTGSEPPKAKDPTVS
# Method in brief: (§1)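 HeLa cells pretreated with compound 1 h, then mild heat shock 41 °C for 2 h, no recovery; control arm pretreated 3 h at 37 °C without heat shock. Compound diluted 200-fold, 0.3 to 80 µM range.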
# [2] = system: SK-N-SH; assay: Cytoprotection against rotenone stress-induced toxicity in human SK-N-SH cells after 48 hrs by MTS assay; format: functional, cell-based; conditions: for pEC50: Homo sapiens, SK-N-SH, 48 h, read-out: EC50
# Method in brief: (§2)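 SK-N-SH neuroblastoma cells (within passage 6) seeded in DMEM with 0.1% FBS for 18 h, then fresh medium with 200 nM rotenone (final) plus compound, 0.019 to 10 µM. Incubated 48 h, then MTS viability read. Cytoprotection expressed as viability increase over the rotenone DMSO control; EC50 = concentration giving half-maximal protection. Data averaged over multiple tests.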
# [3] = system: SK-N-SH; assay: Cytoprotection against rotenone stress-induced toxicity in human SK-N-SH cells assessed as increase in cell viability after 48 hrs by MTS assay relative to control; format: functional; set-up: concentration or dose not given beside the values; method in brief: as §2
# [4] = Therapeutic index, ratio of CC50 for human SK-N-SH cells to EC50 for human SK-N-SH cells; format: cell-based; conditions: read-out: Ratio CC50/EC50
# [5] = (§3) Cytotoxicity against human HeLa cells after 72 hrs by MTS assay; format: cell-based; conditions: HeLa cells
# Method in brief: (§4)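 HeLa (8000 cells/well) or SK-N-SH (14,000 cells/well) cells seeded in DMEM with 10% FBS for 18 h. Compound added at 1:200 dilution, final 0.3 to 80 µM, 0.5% v/v DMSO. Exposure 72 h, then MTS/PMS for 4 h, SDS to 1.4% w/v, absorbance at 492 nm. CC50 = concentration giving half-maximal cytotoxicity.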
# [6] = Cytotoxicity against human SK-N-SH cells after 72 hrs by MTS assay; format: cell-based; method in brief: as §4
# [7] = Therapeutic index, ratio of […]; format: cell-based; conditions: read-out: FC
# [8] = target: T1, Heat shock factor protein 1 (Homo sapiens); assay: Amplification of HSF1 transcriptional activity in human HeLa cells assessed as […] granule count at 80 uM by immunocytochemical staining; format: cell-based; method in brief: as §1
# [9] = system: SK-N-SH; assay: Cytoprotection against rotenone stress-induced toxicity in human SK-N-SH cells at 1.25 uM after 48 hrs by MTS assay; format: functional; method in brief: as §2
# [10] = system: SK-N-SH; assay: Cytoprotection against rotenone stress-induced toxicity in human SK-N-SH cells assessed as increase in cell survival at 0.625 after 48 hrs by MTS assay relative to control; format: functional; method in brief: as §2
# [11] = system: HeLa; assay: Cytotoxicity against human HeLa cells at 80 uM after 72 hrs by MTS assay; format: cell-based; method in brief: as §4
# [12] = system: HeLa; assay: as §3; format: cell-based; conditions: hela, 72 h; method in brief: as §4
# [13] = system: SK-N-SH; assay: Cytoprotection against rotenone stress-induced toxicity in human SK-N-SH cells at 0.63 uM after 48 hrs by MTS assay; format: functional; method in brief: as §2
# [14] = system: SH-SY5Y; assay: Cytoprotection against oxygen-glucose deprivation-induced cytotoxicity in human SH-SY5Y cells at 0.5 uM after 28 hrs by MTS assay; format: functional
# Method in brief: (§5)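 SH-SY5Y cells plated on collagen I-coated wells, grown 16–24 h in complete medium, washed twice in deoxygenated glucose- and serum-free medium; compound added within 1 h before OGD. Chambers flushed with 95% N₂/5% CO₂, residual O₂ <1%, held at 37 °C for 28 h. MTS viability; cytoprotection = (MTS_compound − MTS_DMSO)/MTS_DMSO × 100% versus OGD DMSO control.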
# [15] = system: SH-SY5Y; assay: Cytoprotection against oxygen-glucose deprivation-induced cytotoxicity in human SH-SY5Y cells at 1 uM after 28 hrs by MTS assay; format: functional; method in brief: as §5
# [16] = system: SH-SY5Y; assay: Cytoprotection against oxygen-glucose deprivation-induced cytotoxicity in human SH-SY5Y cells at 2.5 uM after 28 hrs by MTS assay; format: functional; method in brief: as §5
SMILES,Activity [1],pEC50 [2],Activity [3],CC50 at 72 h [5],CC50 at 72 h [6],further results
CCn1nc(-c2ccc(C)s2)nc2c(=O)n(C)c(=O)nc1-2,inactive,5.88,50%,22.2 µM,63.5 µM,selectivity ratio [4]: ≤ 48; selectivity ratio [7]: ≤ 7
CCCn1nc(-c2nc3ccccc3s2)nc2c(=O)n(C)c(=O)nc1-2,inactive,6.26,55%,15.6 µM,5.4 µM,Activity [8]: 25%
Cn1c(=O)nc2n(Cc3ccc(F)cc3)nc(-c3nc4ccccc4s3)nc-2c1=O,inactive,,inactive,23.4 µM,21.3 µM,EC50 ([2]; sk-n-sh): Not Active
CCCCn1nc(-c2ccc(C)s2)nc2c(=O)n(C)c(=O)nc1-2,inactive,,44%,15.3 µM,18.2 µM,Activity [9]: 44%
CCCCn1nc(-c2ccc3ccccc3n2)nc2c(=O)n(C)c(=O)nc1-2,inactive,6.54,71%,9.5 µM,4 µM,Activity [10]: 103%
CCCCn1nc(-c2nc3ccccc3[nH]2)nc2c(=O)n(C)c(=O)nc1-2,inactive,5.72,59%,,13.1 µM,Activity [11]: 76%; Activity [12]: Not Active
CCn1nc(-c2ncc[nH]2)nc2c(=O)n(C)c(=O)nc1-2,inactive,5.57,62%,11.9 µM,3.6 µM,
CCn1nc(-c2ccco2)nc2c(=O)n(C)c(=O)nc1-2,inactive,,64%,5.6 µM,2.8 µM,Activity [9]: 64%
CC(C)CCn1nc(-c2nc3ccccc3s2)nc2c(=O)n(C)c(=O)nc1-2,inactive,6.62,44%,16.9 µM,10.7 µM,
CCn1nc(-c2ccc(C)s2)[n+]([O-])c2c(=O)n(C)c(=O)nc1-2,inactive,5.96,57%,15 µM,27.2 µM,
CCCCn1nc(-c2ccc(C)s2)[n+]([O-])c2c(=O)n(C)c(=O)nc1-2,inactive,6.72,27%,6.6 µM,7.2 µM,
CCCCn1nc(-c2nccs2)nc2c(=O)n(C)c(=O)nc1-2,inactive,,55%,2.5 µM,1.4 µM,Activity [13]: 55%; Activity [14]: 7%; Activity [15]: 23%; Activity [16]: 39%
CCCCn1nc(-c2ncc[nH]2)nc2c(=O)n(C)c(=O)nc1-2,inactive,6.52,56%,3.6 µM,1.3 µM,
Cn1c(=O)[nH]c2nnc(-c3cccs3)nc2c1=O,,,,> 80 µM,> 80 µM,

# — ChEMBL document CHEMBL1152353, “Pyrimido[5,4-e][1,2,4]triazine-5,7(1H,6H)-dione derivatives as novel small molecule chaperone amplifiers” (Bioorg Med Chem Lett, 2009)
